pIC50: −log10 of the molar value. The source made the active and inactive calls. The calls are words filed in the database; no cut-off is given here.
Experiments:
Bel-7402 [1] = test: Induction of apoptosis in human Bel7402 cells assessed as early apoptotic cells at 0.25 uM after 72 hrs by Annexin V-FITC/propidium iodide staining based flow cytometry (reference value: 1.65%); type: functional
Bel-7402 [2] = test: Induction of apoptosis in human Bel7402 cells assessed as viable cells at 0.5 uM after 72 hrs by Annexin V-FITC/propidium iodide staining based flow cytometry (reference value: 82.48%); type: functional; settings: Bel-7402, 72 h, read-out: Activity
Bel-7402 [3] = test: Cell cycle arrest in human Bel7402 cells assessed as accumulation at G2/M phase at 0.5 uM after 72 hrs by propidium iodide staining-based flow cytometric method (reference value: 23.71%); type: functional
Bel-7402 [4] = test: Cell cycle arrest in human Bel7402 cells assessed as accumulation at G1 phase at 0.5 uM after 72 hrs by propidium iodide staining-based flow cytometric method (reference value: 39.28%); type: functional
Bel-7402 [5] = test: Induction of apoptosis in human Bel7402 cells assessed as viable cells at 0.25 uM after 72 hrs by Annexin V-FITC/propidium iodide staining based flow cytometry (reference value: 82.48%); type: functional; settings: Bel-7402, 72 h, read-out: Activity
Bel-7402 [6] = test: Induction of mitochondrial membrane depolarization in human Bel7402 cells after 24 to 48 hrs by JC1 staining based flow cytometric analysis; type: functional, cell-based
Bel-7402 [7] = test: Induction of apoptosis in human Bel7402 cells assessed as viable cells at 0.125 uM after 72 hrs by Annexin V-FITC/propidium iodide staining based flow cytometry (reference value: 82.48%); type: functional; settings: Bel-7402, 72 h, read-out: Activity
Bel-7402 [8] = test: Induction of apoptosis in human Bel7402 cells assessed as necrotic cells at 0.25 uM after 72 hrs by Annexin V-FITC/propidium iodide staining based flow cytometry (reference value: 13.05%); type: functional
Bel-7402 [9] = test: Induction of apoptosis in human Bel7402 cells assessed as late apoptotic cells at 0.5 uM after 72 hrs by Annexin V-FITC/propidium iodide staining based flow cytometry (reference value: 2.82%); type: functional
Bel-7402 [10] = test: Induction of mitochondrial membrane depolarization in human Bel7402 cells assessed as cell with intact mitochondrial membrane potential at 0.25 uM after 24 to 48 hrs by JC-1 staining based flow cytometric analysis (reference value: 98.83%); type: functional
Bel-7402 [11] = test: Induction of apoptosis in human Bel7402 cells assessed as cell shrinkage at 0.125 to 0.25 uM after 48 hrs by Hoechst 33258 staining based fluorescent microscopic method; type: functional
Summary of the method: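 Bel-7402 cells were seeded and grown 24 h, treated at 0.125, 0.25 and 0.5 µM for 48 h, then harvested by mild trypsinization and washed in PBS. They were stained with Hoechst 33258 for 15 min at room temperature in the dark and examined by fluorescence microscopy with a DAPI filter. Untreated cells served as control.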

PC-3 = test: Antiproliferative activity against human PC3 cells after 72 hrs by MTT assay; type: functional, cell-based; settings: PC-3, 72 h
Summary of the method: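 Cells pre-incubated 24 h at 37 °C in humidified 5% CO2, then exposed to compounds for 72 h. MTT (5 mg/mL) was added for 4 h, formazan was dissolved in DMSO, and OD was read at 570 nm. Vehicle control was 0.1% DMSO. IC50 was calculated from inhibition ratios as the mean ± SD of three independent experiments.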

Bel-7402 [12] = test: Induction of apoptosis in human Bel7402 cells assessed as early apoptotic cells at 0.125 uM after 72 hrs by Annexin V-FITC/propidium iodide staining based flow cytometry (reference value: 1.65%); type: functional
[13] = Selectivity index, ratio of IC50 for human LO2 cells to IC50 for human Bel7402 cells; type: toxicity; settings: LO2 cells versus Bel7402 cells, read-out: Ratio IC50
Summary of the method: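 Selectivity index = IC50(L-O2)/IC50(Bel-7402), both IC50s from the 72 h MTT assay (mean of three independent experiments).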

Bel-7402 [14] = test: Induction of mitochondrial membrane depolarization in human Bel7402 cells assessed as cell with intact mitochondrial membrane potential at 0.125 uM after 24 to 48 hrs by JC-1 staining based flow cytometric analysis (reference value: 98.83%); type: functional
Bel-7402 [15] = test: Induction of cyto-c accumulation in human Bel7402 cells cytosol at 0.125 to 0.5 uM after 72 hrs by Western blot analysis; type: functional, cell-based
Summary of the method: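 Bel-7402 cells were treated for 72 h at the indicated concentrations (0.125–0.5 µM) and lysed. Lysates were cleared at 14,000 g for 10 min at 4 °C, and 25 µg protein per lane was run on 10% SDS-PAGE and transferred to nitrocellulose. Membranes were blocked in 5% milk, probed overnight at 4 °C with monoclonal antibodies, and detected by ECL. Densitometry was normalized to GAPDH.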

## C[C@H]1CCC/C=C/[C@@H]2C[C@H](O)C[C@H]2[C@H](OC(=O)c2ccc(N(CCCl)CCCl)cc2)/C=C/C(=O)O1
Bel-7402 [1]
  Activity: 22.69%
Bel-7402 [2]
  viability at 0.5 µM: 38.5%
Bel-7402 [3]
  Activity: 11.69%
Bel-7402 [4]
  Activity: 58.17%
Bel-7402 [5]
  viability at 0.25 µM: 62.9%
Bel-7402 [6]
  Activity: Dose-dependent effect
Bel-7402 [7]
  viability at 0.125 µM: 80.6%
Bel-7402 [8]
  Activity: 3.21%
Bel-7402 [9]
  Activity: 18.48%
Bel-7402 [10]
  Activity: 70.4%
Bel-7402 [11]
  Activity: Active
PC-3
  pIC50: 5.03
Bel-7402 [12]
  Activity: 10.49%
[13]
  selectivity ratio: 38.9
Bel-7402 [14]
  Activity: 83.63%
Bel-7402 [15]
  Activity: Active

— ChEMBL document CHEMBL4196069 (Eur J Med Chem, 2018)
